# Screening results from PubChem BioAssay.
# Sampled rows, rich in hits. Any-hit rate of the full collection: about 3.3%.
# CendR NRP1 mod: modulators of CendR peptide binding to human neuropilin-1; O14786; FAM-RPARPAR peptide binding to NRP-1, fluorescence polarization; inhibition, % at 25 µM; actives 0.85% (n = 360,000);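 active = inhibition or corrected inhibition above about 18%, plus a signal ratio from 0.5 to 1.5, limit read from the data, passing the limit was not always enough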
# SENP8 block-1: blocks human SENP8 cleavage of Nedd8 substrate. recombinant SENP8, Nedd8 substrate fluorescence. inhibition, % at 20 µM. actives 0.64% (n = 360,000). AID 602440; in the data active = inhibition mostly above about 40%, no sharp cut-off; inactive = mostly below about 27%
# SENP1 inh: inhibitors of human SENP1 SUMO protease catalytic domain; inhibition, % at 10 µM; actives 0.21% (n = 360,000); Q9P0U3; recombinant SENP1 catalytic domain, CyPet-SUMO1-YPet FRET cleavage; AID 624204;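 active = inhibition at least 30% at 10 µM, raw YFP signal under a set limit, fluorescence ratio 0.5 to 1.5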;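 note: 0% = enzyme with DMSO and 100% = no enzyme wells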
#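 Material – human SENP1 catalytic domain · Input – SENP1 enzyme, 20 pM final · Compound dosing – single concentration of 10 µM compound, 0.5% DMSO final · Timing – enzyme reaction for 50 min at room temperature, dark · Measured by – FRET fluorescence in CFP and YFP emission channels · Control set – no-enzyme wells low, DMSO-plus-enzyme wells high control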
# SENP7 block: inhibitors of human SENP7 protease; Q9BQF6; recombinant SENP7, Z-RLRGG-aminoluciferin luminescence, 40 min; inhibition, % at 5 µM; actives 1.5% (n = 330,000); AID 434973;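 active = inhibition above about 50% at the single test dose, limit read from the data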;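 note: plate controls were DMSO with enzyme for no effect and no enzyme buffer wells for full effect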
# Target sequence (Q9BQF6 706-1050 limits assumed): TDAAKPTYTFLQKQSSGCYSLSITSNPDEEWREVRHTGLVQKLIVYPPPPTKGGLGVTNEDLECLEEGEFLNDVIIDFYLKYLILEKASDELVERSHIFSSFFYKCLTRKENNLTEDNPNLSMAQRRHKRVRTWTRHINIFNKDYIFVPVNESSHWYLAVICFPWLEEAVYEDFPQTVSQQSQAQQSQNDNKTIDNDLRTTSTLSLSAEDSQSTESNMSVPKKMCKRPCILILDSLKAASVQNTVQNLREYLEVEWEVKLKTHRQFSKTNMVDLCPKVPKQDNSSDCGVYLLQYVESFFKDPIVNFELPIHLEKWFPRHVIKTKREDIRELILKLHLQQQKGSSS
# SENP8 block-2: SENP8 protease inhibition. purified SENP8, Z-RLRGG-aminoluciferin cleavage, luminescence. inhibition, % at 10 µM. actives 1.2% (n = 330,000); in the data active = inhibition above about 50%
# SENP6 block: blocks the human protease SENP6; Recombinant SENP6 catalytic domain, aminoluciferin luminescence; actives 1.8% (n = 330,000); inhibition, % at 10 µM; Q9GZR1; AID 2599;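 active = inhibition above about 50% at the single tested dose, limit read from the data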;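 note: plate controls were DMSO wells with enzyme for no effect and DMSO wells lacking enzyme for full effect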
# SENP8 conf: human SENP8 inhibition, confirmed. shares compounds with SENP7 block. Recombinant SENP8, Z-RLRGG-aminoluciferin luminescence, 60 min. inhibition, % at 12.5 µM. actives 40% (n = 6,200);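 active = mean inhibition across replicates above about 50%, limit read from the data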
# SENP6 confirm: human SENP6 inhibition, confirmed. shares compounds with SENP7 block. recombinant SENP6, Z-RLRGG-aminoluciferin luminescence. inhibition, % at 12.5 µM. actives 58% (n = 6,200). AID 488915
# SENP7 conf: confirmation of human SENP7 protease inhibitors; AID 488917; actives 69% (n = 6,200); inhibition, % at 12.5 µM; recombinant SENP7, Z-RLRGG-aminoluciferin luminescence, 40 min; shares compounds with SENP7 block
# Casp3 SENP sel: selectivity test for SENP inhibitors: human caspase-3 inhibition. shares compounds with SENP7 block. purified caspase-3, Z-DEVD-aminoluciferin luminescence, 60 min. inhibition, % at 12.5 µM. actives 60% (n = 6,200);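 active = mean inhibition above about 50%, limit read from the data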;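 note: plate controls were enzyme with DMSO for no effect and wells without caspase-3 for full effect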
# Target sequence (P42574 28-227 limits assumed): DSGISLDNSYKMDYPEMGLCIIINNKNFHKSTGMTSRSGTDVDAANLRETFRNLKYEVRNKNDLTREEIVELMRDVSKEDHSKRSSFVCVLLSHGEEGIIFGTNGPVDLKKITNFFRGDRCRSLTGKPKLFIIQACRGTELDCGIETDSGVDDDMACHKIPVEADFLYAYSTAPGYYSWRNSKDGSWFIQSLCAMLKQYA
# SENP luc ctr: luminescence interference (SENP counter-screen); shares compounds with SENP7 block; Pre-incubated SENP8/Z-RLRGG-aminoluciferin, luciferase luminescence interference; inhibition, % at 12.5 µM; actives 39% (n = 6,200); AID 488919;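 active = mean inhibition above about 50% when retested at one dose, limit read from the data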;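 note: plate controls were DMSO wells with completed reaction for no effect and substrate without enzyme for full effect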
# Starred values were filed as active, the others as inactive; i = inactive; · = no result given.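 Rule for the calls, unless noted: active = mean inhibition above about 50% in the one-dose retest (limit read from the data); inactive = the rest.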
SMILES,CendR NRP1 mod,SENP8 block-1,SENP1 inh,SENP7 block,SENP8 block-2,SENP6 block,SENP8 conf,SENP6 confirm,SENP7 conf,Casp3 SENP sel,SENP luc ctr
CC(=O)Nc1ccc(NC(=O)CSc2nnc(NC(=O)c3ccc(Br)o3)s2)cc1,-35,-86,0,48,70*,87*,17,14,14,49,2
CCS/C(N)=N/N=C/c1cc(C)ccc1O,11,26,-1,51*,47,71*,62*,62*,87*,62*,29
C/C(=N\Nc1nncc2ccccc12)c1ccc(O)cc1,9,30,1,36,4,67*,0,-9,40,44,12
O=C(Cc1ccc(NC(=O)C2CCN(C(=O)C3CCCC3)CC2)cc1)Nc1ccc(C(=O)N2CCOCC2)cc1,-7,8,-1,·,·,·,·,·,·,·,·
Cc1occc1C(=O)Nc1cccc(C(=O)O)c1,-6,8,0,96*,91*,96*,95*,95*,101*,72*,93*
O=C(O)c1ccc(N/N=C/c2ccc3c(c2)OCO3)cc1,-5,-244,2,100*,98*,97*,99*,100*,103*,98*,98*
CSc1nnc(NC(=O)c2ccc3c(c2)OCO3)s1,15,-109,0,97*,90*,96*,30,38,64*,51*,12
O=C(NCc1cccs1)c1csc([C@@H]2O[C@H](CO)[C@H](O)[C@H](O)[C@H]2O)n1,-1,24,3,·,·,·,·,·,·,·,·
CN(C)CC(=O)N[C@@H]1CC[C@@H](CCNS(=O)(=O)c2ccccc2)O[C@@H]1CO,-26,13,5,·,·,·,·,·,·,·,·
O=C(CSc1ccc(-c2ccc(F)cc2)nn1)N1CCCCC1,-12,13,2,63*,29,68*,38,38,78*,80*,58*
CCOC(=O)[C@]12CCCC=C1N(Cc1ccc3c(c1)OCO3)C(=O)[C@H](CC(=O)N1CCN(C(=O)C3CC3)CC1)C2,2,5,1,·,·,·,·,·,·,·,·
Cc1c(O)ccc(C(=O)CN2CCN(Cc3ccccc3)CC2)c1O,2,-14,4,59*,-1,-21,-12,-1,-9,-4,-3
Cc1ccc(NC(=O)CSc2nnc(NC(=O)c3ccco3)s2)cc1,-1,-24,1,11,0,14,·,·,·,·,·
O=c1cc(-c2ccccc2)[nH]n1-c1ccccc1,0,-216,-1,·,·,·,·,·,·,·,·
Cc1nc(C)c(-c2csc(Nc3ncccc3C)n2)s1,-11,5,2,59*,61*,67*,52*,60*,86*,50,25
CCCCn1nnnc1C(C1CC1)N1CCN(C/C=C/c2ccccc2)CC1 (stereo unspecified),-12,11,-3,·,·,·,·,·,·,·,·
O=C(O)c1ccc(/C=N/N2CCN(c3ccccc3)CC2)cc1,-3,17,3,72*,62*,62*,7,12,16,6,8
CCOC(=O)Cc1csc(N/N=C\c2ccccc2OC)n1,6,-188,-15,45,26,68*,58*,54*,79*,42,55*
O=C1c2ccccc2C(c2nnnn2-c2ccc3c(c2)OCCO3)N1CCc1ccccc1F (stereo unspecified),17,23,1,·,·,·,·,·,·,·,·
Fc1ccc(-c2nc(-c3cnccn3)no2)c(Cl)c1,-9,13,0,85*,81*,88*,85*,85*,96*,94*,50
COc1ccc(-c2coc3cc(O)ccc3c2=O)cc1,-7,-297,-1,2,14,27,·,·,·,·,·
O=C(C(=O)N1CCN(C/C=C/c2ccccc2)CC1)c1ccccc1,0,17,0,·,·,·,·,·,·,·,·
CC(C)(C)c1ccc(C(=O)Nc2cccnc2)cc1,-9,9,0,62*,53*,69*,12,55*,86*,66*,62*
c1ccc(CNc2nc(NCc3ccccc3)c3sccc3n2)cc1,1,-10,1,·,·,·,·,·,·,·,·
Cc1cc(C(=O)COC(=O)c2n[nH]c3ccccc23)c(C)n1CC1CCCO1 (stereo unspecified),8,21,0,13,87*,86*,47,92*,99*,90*,77*
SMILES,CendR NRP1 mod,SENP8 block-1,SENP1 inh,SENP7 block,SENP8 block-2,SENP6 block,SENP8 conf,SENP6 confirm,SENP7 conf,Casp3 SENP sel,SENP luc ctr
CCCCCc1c(-c2ccccc2OC)ncn1CCc1ccccc1OC,5,6,1,·,·,·,·,·,·,·,·
O=C(O)c1cc(O)c2c(c1)C(=O)c1cccc(O)c1C2=O,-1,31,-19,4,9,1,·,·,·,·,·
CCOC(=O)c1c(NC(=O)c2ccco2)n(C2CCCCC2)c2nc3ccccc3nc12,-19,-262,-25,43,51*,73*,5,32,17,0,-3
O=C(Nc1ccccc1)Nc1nnc([C@H]2C[C@H](O)[C@@H](CO)O2)s1,9,9,1,·,·,·,·,·,·,·,·
COc1ccc(-c2ccc3c(c2)S(=O)(=O)c2cccc(C(=O)NC4CC4)c2C3=O)cc1OC,-71,-13,-5,-4,4,-4,·,·,·,·,·
O=C1C(Cl)=C(N2CCC(C(=O)O)CC2)C(=O)c2ccccc21,35*,-30,-4,39,28,63*,56*,71*,15,-1,-4
C[C@H](NC(=O)c1[nH]cnc1C(=O)Nc1ccccc1F)c1ccccc1,-10,9,1,·,·,·,·,·,·,·,·
O=C(Nc1ccc(F)cc1)c1nsc(Cl)c1Cl,-4,32,1,83*,84*,94*,62*,87*,97*,90*,57*
COc1ccc(C(=O)O/N=C(/C)c2cccs2)cc1,7,22,6,99*,97*,98*,12,101*,104*,99*,99*
COCCn1c(SCC(=O)Nc2c(C)n(C)n(-c3ccccc3)c2=O)nnc1-c1ccncc1,5,7,3,-7,-6,-10,·,·,·,·,·
